Experimental data as given in ChEMBL document CHEMBL1143838, “Candida albicans and Candida dubliniensis respond differently to echinocandin antifungal agents in vitro” (2007).
≈ marks a conversion by molar mass, not a printed value. *1 amine or outer side, *2 acyl side, *3 side chain or, on linkers, in order; H or OH if unused. Where a SMILES comes first, the peptide text is derived from it. Bridges are numbered along the chain shown (N, C = ends). [ ]: non-standard residue; d: D form. The star is where a group is joined. hTyr(3S-OH,4S-OH,3'-OSO3H) = N[C@H](C(=O)O)[C@H](O)[C@@H](O)c1ccc(O)c(OS(=O)(=O)O)c1; Orn(4R-OH,5R-OH) = O=C([C@H](C[C@@H](O)[C@@H](O)N[*:3])N[*:1])[*:2]; Pro(3S-OH,4S-Me) = C[C@H]1CN[C@H](C(=O)O)[C@H]1O; X1 = CCCCCOc1ccc(-c2cc(-c3ccc(C(=O)*)cc3)no2)cc1; Gln(3R-OH) = NC(=O)C[C@@H](O)[C@H](N)C(=O)O; Hyp = O=C(O)[C@@H]1C[C@@H](O)CN1

Assays:
Format in all cases: functional
Candida parapsilosis = assay: Antifungal activity against Candida parapsilosis ATCC 22019 after 24 hrs by CLSI M27-A test; settings: Lodderomyces parapsilosis, ATCC 22019, 24 h
Summary of the method: (§1)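 Broth microdilution with echinocandins as aqueous doubling dilutions. Yeasts were grown overnight at 30°C in NGY and seeded at 10^3 yeasts/ml initial concentration in MOPS-buffered RPMI 1640, then incubated at 35°C for 24 h. The MIC was read visually as the lowest concentration giving a marked decrease in visible growth; paradoxical or trailing growth was noted.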

Candida albicans [1] = assay: Antifungal activity against Candida albicans B06-341 after 24 hrs by CLSI M27-A test
Summary of the method: (§2)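 CLSI M27-A broth microdilution with aqueous doubling dilutions of drug. Inoculum grown overnight at 30°C in NGY medium, then added to MOPS-buffered RPMI 1640 at an initial 10^3 yeasts/ml. Incubated 35°C for 24 h. MIC read visually as the lowest concentration giving a marked decrease in visible growth; paradoxical or trailing growth noted.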

Candida albicans [2] = assay: Antifungal activity against Candida albicans HK04M102095 after 24 hrs by CLSI M27-A test; summary of the method: as §2
Candida dubliniensis [3] = assay: Antifungal activity against Candida dubliniensis SCSBB417709 after 24 hrs by CLSI M27-A test; summary of the method: as §1
Candida albicans [4] = assay: Antifungal activity against Candida albicans SCS140136P after 24 hrs by CLSI M27-A test; summary of the method: as §2
Candida albicans [5] = assay: Antifungal activity against Candida albicans NR4 after 24 hrs by CLSI M27-A test; summary of the method: as §2
Candida albicans [6] = assay: Antifungal activity against Candida albicans T25 after 24 hrs by CLSI M27-A test; summary of the method: as §2
Candida dubliniensis [7] = assay: Antifungal activity against Candida dubliniensis 90/033 after 24 hrs by CLSI M27-A test; summary of the method: as §2
Candida albicans [8] = assay: Antifungal activity against Candida albicans CAI4RI after 24 hrs by CLSI M27-A test; summary of the method: as §2
Candida albicans [9] = assay: Antifungal activity against Candida albicans T26 after 24 hrs by EUCAST test
Summary of the method: (§3)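 EUCAST broth microdilution with aqueous doubling dilutions of drug. Inoculum grown overnight at 30°C in NGY, then added to MOPS-buffered RPMI 1640 with 2% glucose at an initial 10^5 yeasts/ml. Incubated 35°C for 24 h. MICs taken from triplicate spectrophotometric dose-response data as 50% and 80% growth-reduction endpoints.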

Candida dubliniensis [10] = assay: Antifungal activity against Candida dubliniensis KR after 24 hrs by CLSI M27-A test; summary of the method: as §1
Pichia kudriavzevii [11] = assay: Antifungal activity against Candida krusei ATCC 6258 after 24 hrs by EUCAST test; settings: ATCC 6258, 24 h
Summary of the method: (§4)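 Yeasts were grown overnight at 30°C in NGY, then inoculated at 10^5 yeasts/ml initial concentration into MOPS-buffered RPMI 1640 with 2% glucose containing aqueous doubling dilutions of drug. Plates were held at 35°C for 24 h. MICs came from triplicate spectrophotometric dose-response data at 50% and 80% growth-reduction endpoints. Trailing meant a >100-fold gap between these endpoints; paradoxical meant regrowth ≥5% above the curve minimum.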

Candida albicans [12] = assay: Antifungal activity against Candida albicans SCS67023C after 24 hrs by CLSI M27-A test; summary of the method: as §2
Candida dubliniensis [13] = assay: Antifungal activity against Candida dubliniensis J931021 after 24 hrs by EUCAST test; summary of the method: as §4
Candida dubliniensis [14] = assay: Antifungal activity against Candida dubliniensis ANSA 23a after 24 hrs by EUCAST test; summary of the method: as §4
Candida albicans [15] = assay: Antifungal activity against Candida albicans JIMS146204 after 24 hrs by EUCAST test; summary of the method: as §3
Candida dubliniensis [16] = assay: Antifungal activity against Candida dubliniensis SCS17154969-2 after 24 hrs by EUCAST test; summary of the method: as §4
Candida albicans [17] = assay: Antifungal activity against Candida albicans SCS140136P after 24 hrs by EUCAST test; summary of the method: as §3
Candida dubliniensis [18] = assay: Antifungal activity against Candida dubliniensis SCSBB417709 after 24 hrs by EUCAST test; summary of the method: as §4
Candida albicans [19] = assay: Antifungal activity against Candida albicans SC5314 after 24 hrs by EUCAST test; settings: SC5314, 24 h; summary of the method: as §3
Candida dubliniensis [20] = assay: Antifungal activity against Candida dubliniensis SCS17154969-1 after 24 hrs by EUCAST test; summary of the method: as §4
Candida albicans [21] = assay: Antifungal activity against Candida albicans AM2003/0083 after 24 hrs by EUCAST test; summary of the method: as §3
Candida dubliniensis [22] = assay: Antifungal activity against Candida dubliniensis J930936 after 24 hrs by CLSI M27-A test; summary of the method: as §1
Candida dubliniensis [23] = assay: Antifungal activity against Candida dubliniensis SCS65875C after 24 hrs by EUCAST test; summary of the method: as §4
Candida albicans [24] = assay: Antifungal activity against Candida albicans T26 after 24 hrs by CLSI M27-A test; summary of the method: as §2
Candida dubliniensis [25] = assay: Antifungal activity against Candida dubliniensis 910Aa after 24 hrs by CLSI M27-A test; summary of the method: as §2
Candida dubliniensis [26] = assay: Antifungal activity against Candida dubliniensis SCS59662 after 24 hrs by CLSI M27-A test; summary of the method: as §1
Candida albicans [27] = assay: Antifungal activity against Candida albicans SCS67023C after 24 hrs by EUCAST test; summary of the method: as §3
Candida albicans [28] = assay: Antifungal activity against Candida albicans AM2003/0083 after 24 hrs by CLSI M27-A test; summary of the method: as §2
Candida albicans [29] = assay: Antifungal activity against Candida albicans HK04M102095 after 24 hrs by EUCAST test; summary of the method: as §3
Pichia kudriavzevii [30] = assay: Antifungal activity against Candida krusei ATCC 6258 after 24 hrs by CLSI M27-A test; settings: ATCC 6258, 24 h
Summary of the method: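 Broth microdilution per CLSI M27-A. Drugs were prepared as aqueous doubling dilutions. Inoculum was grown overnight at 30°C in neopeptone-yeast extract-glucose medium, then added to MOPS-buffered RPMI 1640 at an initial 10^3 yeasts/ml. Plates were incubated at 35°C for 24 h. MIC was read visually as the lowest concentration giving a marked decrease in visible growth.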

Candida albicans [31] = assay: Antifungal activity against Candida albicans T28 after 24 hrs by EUCAST test; summary of the method: as §3
Candida albicans [32] = assay: Antifungal activity against Candida albicans T32 after 24 hrs by CLSI M27-A test; summary of the method: as §2

Structure (SMILES) | MIC50 (Candida parapsilosis) | MIC50 (Candida albicans [1]) | MIC50 (Candida albicans [2]) | MIC50 (Candida dubliniensis [3]) | MIC50 (Candida albicans [4]) | MIC50 (Candida albicans [5]) | MIC50 (Candida albicans [6]) | MIC50 (Candida albicans [8]) | MIC50 (Candida albicans [9]) | MIC50 (Candida dubliniensis [10]) | MIC50 (Pichia kudriavzevii [11]) | MIC50 (Candida albicans [12]) | MIC50 (Candida dubliniensis [13]) | MIC50 (Candida dubliniensis [14]) | MIC50 (Candida albicans [15]) | MIC50 (Candida dubliniensis [16]) | MIC50 (Candida albicans [17]) | MIC50 (Candida dubliniensis [18]) | MIC50 (Candida albicans [19]) | MIC50 (Candida dubliniensis [20]) | also measured
CCCCCOc1ccc(-c2cc(-c3ccc(C(=O)N[C@H]4C[C@@H](O)[C@@H](O)NC(=O)[C@@H]5[C@@H](O)[C@@H](C)CN5C(=O)[C@H]([C@H](O)CC(N)=O)NC(=O)[C@H]([C@H](O)[C@@H](O)c5ccc(O)c(OS(=O)(=O)O)c5)NC(=O)[C@@H]5C[C@@H](O)CN5C(=O)[C@H]([C@@H](C)O)NC4=O)cc3)no2)cc1 [MICAFUNGIN] (X1-[Orn(4R-OH,5R-OH)]T[Hyp][hTyr(3S-OH,4S-OH,3'-OSO3H)][Gln(3R-OH)][Pro(3S-OH,4S-Me)]; lactam 1-C) | 0.25 µg/mL (≈ 0.197 µM) | ≤ 0.032 µg/mL | ≤ 0.032 µg/mL | ≤ 0.032 µg/mL | ≤ 0.032 µg/mL | 0.25 µg/mL (≈ 0.197 µM) | 1 µg/mL (≈ 0.787 µM) | 0.25 µg/mL (≈ 0.197 µM) | 1 µg/mL (≈ 0.787 µM) | ≤ 0.032 µg/mL | 0.13 µg/mL (≈ 0.102 µM) | ≤ 0.032 µg/mL | 0.063 µg/mL (≈ 0.0496 µM) | ≤ 0.032 µg/mL | ≤ 0.032 µg/mL | 0.063 µg/mL (≈ 0.0496 µM) | ≤ 0.032 µg/mL | ≤ 0.032 µg/mL | ≤ 0.032 µg/mL | 0.063 µg/mL (≈ 0.0496 µM) | MIC50 (Candida dubliniensis [7]): ≤ 0.032 µg/mL; MIC50 (Candida albicans [21]): ≤ 0.032 µg/mL; MIC50 (Candida dubliniensis [22]): ≤ 0.032 µg/mL; MIC50 (Candida dubliniensis [23]): ≤ 0.032 µg/mL; MIC50 (Candida albicans [24]): 1 µg/mL (≈ 0.787 µM); MIC50 (Candida dubliniensis [25]): ≤ 0.032 µg/mL; MIC50 (Candida dubliniensis [26]): ≤ 0.032 µg/mL; MIC50 (Candida albicans [27]): ≤ 0.032 µg/mL; MIC50 (Candida albicans [28]): ≤ 0.032 µg/mL; MIC50 (Candida albicans [29]): ≤ 0.032 µg/mL; MIC50 (Pichia kudriavzevii [30]): 0.13 µg/mL (≈ 0.102 µM); MIC50 (Candida albicans [31]): ≤ 0.032 µg/mL; MIC50 (Candida albicans [32]): ≤ 0.032 µg/mL
CC[C@H](C)C[C@H](C)CCCCCCCCC(=O)N[C@H]1C[C@@H](O)[C@@H](NCCN)NC(=O)[C@@H]2[C@@H](O)CCN2C(=O)[C@H]([C@H](O)CCN)NC(=O)[C@H]([C@H](O)[C@@H](O)c2ccc(O)cc2)NC(=O)[C@@H]2C[C@@H](O)CN2C(=O)[C@H]([C@@H](C)O)NC1=O [CASPOFUNGIN] | 1 µg/mL (≈ 0.915 µM) | 0.13 µg/mL (≈ 0.119 µM) | 0.5 µg/mL (≈ 0.457 µM) | 0.5 µg/mL (≈ 0.457 µM) | 0.5 µg/mL (≈ 0.457 µM) | 2 µg/mL (≈ 1.83 µM) | 8 µg/mL (≈ 7.32 µM) | 4 µg/mL (≈ 3.66 µM) | 16 µg/mL (≈ 14.6 µM) | 0.5 µg/mL (≈ 0.457 µM) | 2 µg/mL (≈ 1.83 µM) | 0.5 µg/mL (≈ 0.457 µM) | 16 µg/mL (≈ 14.6 µM) | 0.25 µg/mL (≈ 0.229 µM) | 0.25 µg/mL (≈ 0.229 µM) | 0.5 µg/mL (≈ 0.457 µM) | 0.25 µg/mL (≈ 0.229 µM) | 0.25 µg/mL (≈ 0.229 µM) | 0.25 µg/mL (≈ 0.229 µM) | 0.5 µg/mL (≈ 0.457 µM) | MIC50 (Candida albicans [21]): 0.25 µg/mL (≈ 0.229 µM); MIC50 (Candida dubliniensis [22]): 0.5 µg/mL (≈ 0.457 µM); MIC50 (Candida dubliniensis [23]): 8 µg/mL (≈ 7.32 µM); MIC50 (Candida albicans [24]): 8 µg/mL (≈ 7.32 µM); MIC50 (Candida dubliniensis [25]): 0.5 µg/mL (≈ 0.457 µM); MIC50 (Candida dubliniensis [26]): 0.5 µg/mL (≈ 0.457 µM); MIC50 (Candida albicans [27]): 0.25 µg/mL (≈ 0.229 µM); MIC50 (Candida albicans [28]): 0.5 µg/mL (≈ 0.457 µM); MIC50 (Candida albicans [29]): 0.25 µg/mL (≈ 0.229 µM); MIC50 (Pichia kudriavzevii [30]): 1 µg/mL (≈ 0.915 µM); MIC50 (Candida albicans [31]): 0.13 µg/mL (≈ 0.119 µM); MIC50 (Candida albicans [32]): 0.25 µg/mL (≈ 0.229 µM)
